An excerpt weighted towards active compounds, which were near 3% of everything screened.
proKLK7 act = proKLK7 zymogen activators, primary screen, biochemical, fluorescence intensity; purified proKLK7, EDANS-DABCYL substrate fluorescence; 100% is mature enzyme control, 0% vehicle; activation, % at 7 µM; Kallikrein-7 (Homo sapiens), P49862; 370,000 compounds, 0.9% hits;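 active means activation above the mean of all tested compounds plus 3 SD, computed per campaign excluding outliers beyond control limits, cut at about 13% in these data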
PLCb3 inh = human PLC-beta3 inhibitors, primary screen, biochemical, fluorescence; inhibition, % at 12.2 µM; AID 720704, 2013; 1-phosphatidylinositol 4,5-bisphosphate phosphodiesterase beta-3 (Homo sapiens), Q01970; Purified PLC-beta3, fluorogenic substrate; 370,000 compounds, 0.18% hits; in the data active means inhibition above about 11%
CendR NRP1 mod = modulators of CendR peptide binding to NRP-1, primary screen, biochemical, fluorescence polarization, uHTS | Neuropilin-1 (Homo sapiens), O14786 | FAM-RPARPAR peptide binding to NRP-1 | inhibition, % at 25 µM | 360,000 compounds, 0.85% hits;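 active means inhibition or corrected inhibition above about 18%, plus a signal ratio from 0.5 to 1.5, limit read from the data, passing the limit was not always enough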
DDE Tn7 FP inh = inhibitors of Tn7 peptide binding to fibrin DD(E), primary screen, biochemical, fluorescence polarization, human fibrin, Tn7 probe. FP displacement of FITC-Tn7 peptide from fibrin DD(E); 0% = median of compound wells per plate. inhibition, % at 8.3 µM. 370,000 compounds, 0.13% hits;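 active means inhibition above the mean of compounds falling within the control limits plus 3 SD of them, cut at about 14% in these data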
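Assay system: human fibrin DD(E). Input: DD(E) 2 µM final. Medium: Tris buffer with calcium and detergent, pH 7.8. Compound dosing: single point at 8.3 µM. Timing: 10 min plus 3 h, room temperature. Technique: fluorescence polarization of the labelled Tn7 tracer. Read-out: percent inhibition. Replicates: singlicate testing.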
DDE Tn6 FP inh = inhibitors of Tn6 peptide binding to fibrin DD(E), primary screen, biochemical, fluorescence polarization, human fibrin, Tn6 probe; Fibrinogen beta chain (Homo sapiens), P02675; Fibrin DD(E) TRITC-Tn6 fluorescence polarization displacement; inhibition, % at 8.3 µM; 370,000 compounds, 0.21% hits;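 active means inhibition above a per-campaign cutoff: mean of compounds within control limits plus 3 SD, cut at about 15% in these data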
PLCg1 inh = PLC-gamma1 enzyme inhibitors, primary screen, biochemical, fluorescence, purified enzyme; 1-phosphatidylinositol 4,5-bisphosphate phosphodiesterase gamma-1 (Homo sapiens), P19174; fluorogenic substrate; inhibition, % at 12.2 µM; 370,000 compounds, 0.84% hits; AID 720700, 2013
PLCgamma1 ctr = PLC-gamma1 enzyme inhibitors, counter-screen for PLC-beta3 inhibitor project, biochemical, fluorescence; shares compounds with PLCg1 inh; purified PLC-gamma1, fluorogenic substrate; inhibition, % at 12.3 µM; 3,300 compounds, 3.1% hits; AID 743258, 2014
PLCb3 confirm = PLC-beta3 inhibitor confirmation, biochemical, fluorescence, purified enzyme. shares compounds with PLCg1 inh. fluorogenic substrate fluorescence. inhibition, % at 12.3 µM. 3,300 compounds, 1% hits; in the data active means inhibition above about 11%
Numbers stand for hits; n = inactive; x = no result given. Unless noted, no stated cut-off is given here; in the data, active means inhibition above about 9.5%; inactive means the rest.

SMILES | proKLK7 act | PLCb3 inh | CendR NRP1 mod | DDE Tn7 FP inh | DDE Tn6 FP inh | PLCg1 inh | PLCgamma1 ctr | PLCb3 confirm
CC(C)(C)c1cc(O)ccc1O | n | n | x | n | n | n | x | x
CC(=NCCCN1CCOCC1)c1c(O)[nH]c(=O)[nH]c1=O | n | n | n | n | n | 15.1 | n | n
C=CCn1c(O)c(C(C)=NCCCN2CCOCC2)c(=O)[nH]c1=O | n | n | n | n | n | n | x | x
CC1(C)CC(=O)CC(C)(C)N1O | n | n | n | n | n | 11.5 | n | n
CCC(=NCC1CCCO1)c1c(O)n(-c2ccccc2)c(=O)[nH]c1=O (centres undefined) | n | n | n | n | n | n | x | x
CCCCC(=O)N/N=C/c1c(O)n(C2CC2)c(=S)[nH]c1=O | n | n | n | n | n | 10.4 | n | n
C[C@H]1CNCCN1c1ccc(N2CC[C@H](O)C2)c(C#N)c1 | n | n | x | n | n | n | x | x
CSc1ccc(C(=O)C(C)(C)N2CCOCC2)cc1 | n | n | n | n | n | 11 | n | n
COc1ccc(-c2ccc3c(c2)CN(CC(C)C)Cc2cnnn2-3)cc1 | n | n | n | n | n | n | x | x
COC(=O)C1C(c2ccc(Cl)cc2)CC2CCC1N2C (centres undefined) | n | n | x | n | n | n | x | x
O=C1NC(=O)C(=Cc2ccc(-c3ccccc3[N+](=O)[O-])o2)C(=O)N1 | n | n | n | n | n | n | x | x
CC1CN1P(=O)(Oc1ccc2ccccc2c1)N1CC1C (centres undefined) | n | n | n | n | n | n | x | x
Cc1cc(C)n2nc(SC(C)C(=O)N3CCC4(CC3)OCCO4)nc2n1 (centres undefined) | n | n | n | n | n | 12 | n | n
COC(=O)c1c(C)n(Cc2ccc3c(c2)OCO3)c2ccc(O)cc12 | n | n | n | n | n | 11.5 | n | n
COC(=O)C1=C(c2cccc(OCc3ccccc3)c2)C[C@@H]2CC[C@H]1N2C(=O)NC1CCN(Cc2ccccc2)CC1 | n | n | n | n | n | 12 | n | n
C=CCN1C[C@H](C)N(C(c2ccc(C(=O)N(CC)CC)cc2)c2cccc(OC)c2)CC1C (some centres undefined) | n | n | x | n | n | n | x | x
C=C1[C@H]2CC[C@H]3[C@]4(C)C[C@H](O[C@@H]5OC(CO)[C@@H](OSOOO)[C@H](OS(=O)(=O)O)[C@H]5OC(=O)CC(C)C)C[C@@H](C(=O)O)[C@H]4CC[C@]3(C2)[C@H]1O (some centres undefined) | n | 11.9 | n | n | n | n | n | n
CC1(C)CC(n2[nH]c(=O)c3c2NC(=O)CSC3c2ccccc2)CCO1 (centres undefined) | n | n | n | n | n | 16.6 | n | n
CC(=O)CC(=O)C1C(=O)N(C)C(=O)N(C)C1=O | n | n | n | n | n | 11.3 | n | n
O=C1CN=C(c2ccccc2)c2ccccc2N1Cc1ccc(C(F)(F)F)cc1 | n | n | n | n | n | n | x | x
CC1C2Cc3ccc(O)cc3C1(C)CCN2CC1CC1 (centres undefined) | n | n | x | n | n | n | x | x
CC(=NCc1ccco1)c1c(O)n(C)c(=O)n(C)c1=O | n | n | n | n | n | 10.1 | n | n
CCC(c1nnnn1C1CCCCC1)N1CCC2(CC1)C(=O)NCN2c1ccccc1 (centres undefined) | n | n | n | n | n | n | x | x
Nc1ccc(-c2ccc(N)cc2)cc1 | n | n | n | n | n | n | x | x
COC(=O)C1=C(c2ccc(OC(F)(F)F)cc2)C[C@@H]2CC[C@H]1N2C(=O)N1CCCC1 | n | n | n | n | n | 11.8 | n | n
SMILES | proKLK7 act | PLCb3 inh | CendR NRP1 mod | DDE Tn7 FP inh | DDE Tn6 FP inh | PLCg1 inh | PLCgamma1 ctr | PLCb3 confirm
Cc1cccc(OCC(=O)N2CCN(Cc3ccncc3)CC2)c1 | n | n | n | n | n | 12.7 | n | n
CN1CCN(CCC(C#N)(c2ccccc2)c2ccccc2)CC1 | n | 12.1 | n | n | n | 10.8 | n | n
COC(=O)C1=C(c2ccccc2OCc2ccccc2)C[C@@H]2CC[C@H]1N2C(=O)NC1CCN(Cc2ccccc2)CC1 | n | n | n | n | n | n | x | x
O=C1c2ccccc2-c2cc3ccccc3cc21 | n | n | n | n | n | n | x | x
Cc1oc(-c2ccccc2Cl)nc1CN1C(=O)CN=C(c2ccccc2)c2ccccc21 | n | 11 | n | n | n | 9.6 | n | n
CN(C)CP(=O)(O)CN(C)C=O | n | 12.4 | n | n | n | n | n | n
CCCCn1c(O)c(C(CC)=NCCc2ccccc2)c(=O)[nH]c1=O | n | n | n | n | n | 9.9 | n | n
Cc1cccc(C)c1OP(N)(=O)Oc1c(C)cccc1C | n | n | n | n | n | 9.6 | n | n
O=C(COc1ccccc1)N1CCN(Cc2c[nH]c3ccccc23)CC1 | n | n | n | n | n | 10.8 | n | n
CN1C(=O)C(c2ccccc2)C(=O)N(C)C1=O | n | n | n | n | n | n | x | x
Cc1ccc(C2SCC(=O)Nc3c2c(=O)[nH]n3C2CCOC(C)(C)C2)cc1 (centres undefined) | n | n | n | n | n | n | x | x
CCOC(=O)[C@]12Cc3ccc4ccccc4c3[C@H]1N(Cc1ccccc1)C(=O)c1ccccc12 | n | n | n | n | n | 10.6 | n | n
COc1ccc(-c2ccc3c(c2)CN(c2cccc(Cl)c2)Cc2cnnn2-3)cc1 | n | n | n | n | n | 13.1 | n | n
Cn1cnc([N+](=O)[O-])c1Sc1ccc([N+](=O)[O-])cc1 | n | 11.0 | n | n | n | n | n | n
CCN1CCN(C(=O)COc2ccc(S(=O)(=O)N3CCOCC3)cc2Cl)CC1 | n | n | n | n | n | n | x | x
O=C(NCCN1CCC2(CC1)C(=O)NCN2c1ccccc1)c1cccc2c1-c1ccccc1C2=O | n | n | x | n | n | n | x | x
c1ccc(Cn2nnnc2C2CN=C(c3ccccc3)c3ccccc3N2)cc1 (centres undefined) | n | n | x | n | n | n | x | x
